Data set [1] deals with T1, hERG (KCNH2) (Homo sapiens, UniProt Q12809). Briefly: (§1) Inhibition of human ERG expressed in CHO cells at 10 uM incubated for 5 mins by patch-clamp assay relative to control. The conditions noted are these: CHO cells expressing human ERG. Type of data set: cell-based. Put shortly: (§2)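 hERG-expressing CHO cells grown at 32 °C, recorded by population patch clamp after amphotericin B perforation; PBS with Ca/Mg outside, KCl/EGTA/HEPES pH 7.3 inside. Holding −80 mV, step to 40 mV 2 s, then −50 mV 2 s; peak tail current before and after 5 min compound exposure. Percent inhibition = 100 − post/pre × 100; mean ± SD, n = 4.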
T1 sequence (Q12809 whole entry): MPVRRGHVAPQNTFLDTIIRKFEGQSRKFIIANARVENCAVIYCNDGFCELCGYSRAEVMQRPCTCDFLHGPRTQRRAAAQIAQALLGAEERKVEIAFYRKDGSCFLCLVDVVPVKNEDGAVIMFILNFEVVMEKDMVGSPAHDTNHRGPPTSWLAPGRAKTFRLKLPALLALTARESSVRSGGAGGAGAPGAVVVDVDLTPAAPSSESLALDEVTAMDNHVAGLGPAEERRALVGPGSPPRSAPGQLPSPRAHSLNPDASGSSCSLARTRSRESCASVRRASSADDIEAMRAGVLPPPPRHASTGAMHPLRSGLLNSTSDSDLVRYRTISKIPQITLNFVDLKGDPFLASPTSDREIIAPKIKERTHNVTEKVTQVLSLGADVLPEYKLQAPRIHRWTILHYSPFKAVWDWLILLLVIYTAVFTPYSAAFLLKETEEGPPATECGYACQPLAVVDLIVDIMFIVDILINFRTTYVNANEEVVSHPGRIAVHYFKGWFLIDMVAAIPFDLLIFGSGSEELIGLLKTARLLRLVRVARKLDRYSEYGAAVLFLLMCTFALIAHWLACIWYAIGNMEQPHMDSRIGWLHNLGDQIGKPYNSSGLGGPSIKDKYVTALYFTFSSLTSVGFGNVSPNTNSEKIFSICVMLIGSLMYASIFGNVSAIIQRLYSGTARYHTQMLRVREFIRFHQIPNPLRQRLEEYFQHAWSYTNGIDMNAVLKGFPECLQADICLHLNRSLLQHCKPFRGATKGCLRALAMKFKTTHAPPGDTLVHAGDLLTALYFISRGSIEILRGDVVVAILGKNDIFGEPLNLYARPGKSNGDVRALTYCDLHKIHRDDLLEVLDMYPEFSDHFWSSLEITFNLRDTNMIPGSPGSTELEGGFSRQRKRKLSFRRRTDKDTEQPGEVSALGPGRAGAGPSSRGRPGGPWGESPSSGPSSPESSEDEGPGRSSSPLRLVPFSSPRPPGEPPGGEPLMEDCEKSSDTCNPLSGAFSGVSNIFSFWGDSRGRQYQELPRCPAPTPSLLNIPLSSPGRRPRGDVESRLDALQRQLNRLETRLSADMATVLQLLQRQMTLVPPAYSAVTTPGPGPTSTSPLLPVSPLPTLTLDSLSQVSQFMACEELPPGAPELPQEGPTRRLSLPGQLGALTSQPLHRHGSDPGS
Background: The patch-clamp technique gives a direct electrical read-out from membranes.

Data set [2] has as its target T2, Glucose-dependent insulinotropic receptor (Homo sapiens, UniProt Q8TDV5).
T2 sequence (Q8TDV5 whole entry): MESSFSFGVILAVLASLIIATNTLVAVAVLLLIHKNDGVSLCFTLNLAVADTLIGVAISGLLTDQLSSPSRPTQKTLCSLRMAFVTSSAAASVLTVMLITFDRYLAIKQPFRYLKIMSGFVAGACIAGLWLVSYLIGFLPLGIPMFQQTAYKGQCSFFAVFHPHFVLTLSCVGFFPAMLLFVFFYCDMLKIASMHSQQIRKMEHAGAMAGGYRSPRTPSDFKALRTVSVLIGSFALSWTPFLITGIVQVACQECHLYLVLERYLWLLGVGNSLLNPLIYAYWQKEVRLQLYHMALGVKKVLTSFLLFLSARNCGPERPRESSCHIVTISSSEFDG
Nature of the data set: Agonist activity at human GPR119 expressed in CHO cells co-expressing cyclic AMP response element incubated for 2 hrs by steady-glo luciferase assay. It counts as cell-based. An outline of the steps:
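CHO cells stably expressing human GPR119, seeded at 10,000 cells/well in MEM α with 500 µg/mL Geneticin overnight, then exposed to graded compound concentrations in MEM α/20 mmol/L HEPES/0.1% BSA for 2 h. cAMP-driven luciferase read with Steady-Glo. Response normalized between vehicle and a 10 µM reference agonist; EC50 as mean of n = 2.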

Data set [3] is described as follows: Partition coefficient, logD between 1-octanol and pH 7.4 aqueous buffer by chromatographic analysis. Type of data set: physicochemical. The following applies: 1-octanol/pH 7.4 aqueous buffer. An outline of the steps: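 LogD at pH 7.4, octanol/aqueous buffer partition, estimated by a chromatographic method adapted from a published procedure.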
The nature of data set [4]: Intrinsic clearance in human liver microsomes at 1 uM measured after 15 to 30 mins in presence of NADPH generating system by LC/MS/MS analysis. It counts as ADME, Microsome. The following applies: time 15-30 min, read-out: CLH. An outline of the steps:
(§3)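 Human or rat liver microsomes at 0.2 mg/mL protein in 50 mM potassium phosphate pH 7.4 with 1 µM compound; reaction started with NADPH-generating system (5 mM MgCl2, 5 mM glucose-6-phosphate, 0.5 mM β-NADP+, 1.5 units/mL G6PDH). Stopped with acetonitrile at 15 and 30 min, parent by LC/MS/MS; rate from concentration–time slope, expressed as µL/min/mg.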
On the technique in general: Microsomes from liver hold many membrane-bound enzymes, among them those of drug oxidation.

Data set [5] can be described thus: Total clearance in rat at 0.1 mg/kg, iv by LC/MS/MS analysis. Type of data set: ADME, organism-based. The conditions noted are these: in vivo. An outline of the steps: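 Cassette intravenous dosing at 0.1 mg/kg to non-fasted animals. Plasma taken from blood samples, deproteinized and centrifuged, and compound levels in supernatant quantified by LC/MS/MS.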
Data set [6] addresses Voltage-gated inwardly rectifying potassium channel KCNH2 (Homo sapiens, UniProt Q12809). The data set is described as §1. The conditions noted are these: cho, 5 min, 10 µM. It counts as cell-based. An outline of the steps: as §2
Data set [7] deals with T1, hERG (KCNH2). Nature of the data set: Inhibition of human ERG expressed in CHO cells at 30 uM incubated for 5 mins by patch-clamp assay relative to control. The conditions noted are these: CHO cells expressing human ERG. Type of data set: cell-based. Put shortly:
as §2

Data set [8] can be described thus: Intrinsic clearance in rat liver microsomes at 1 uM measured after 15 to 30 mins in presence of NADPH generating system by LC/MS/MS analysis. It counts as ADME, Microsome. The conditions noted are these: time 15-30 min, read-out: CLH. An outline of the steps: as §3

pEC50: −log10 of the molar value.

In general, inhibition refers to the relative decrease from the control value, in per cent. By pEC50 is commonly meant the negative decadic logarithm of the EC50, by convention in mol/L. Higher therefore signals a low EC50. A word on the logD: it is the decadic logarithm of the distribution of all forms, ionised or not, between an organic phase and buffer at a given pH. A low value points to a more hydrophilic compound. A word on the clearance: it is the rate of elimination divided by the concentration.

Chain of Voltage-gated inwardly rectifying potassium channel KCNH2 (Q12809 whole entry): as the sequence (Q12809 whole entry) above

As for `CC(C)c1noc(N2CCC(Oc3cc(N4CCc5cc([S+]([O-])CCO)ccc54)ncn3)CC2)n1` (racemic), at hERG (KCNH2) [1], the inhibition at 5 min, 10 µM is 107%. In data set [2], this molecule showed a pEC50 of 7.32. The log distribution coefficient (logD) in data set [3] amounted to 2.7.
For the molecule `CC(C)c1noc(N2CCC(Oc3cc(N4CCc5cc(S(C)(=O)=O)ccc54)ncn3)CC2)n1`, the microsomal CLint at 1 µM in data set [4] was 69 µL/min/mg. The molecule further had a clearance in data set [5] of 3.83 mL/min/kg. At hERG (KCNH2) [1], the inhibition at 5 min, 10 µM was 106%.
`CC(C)SC(=O)N1CCC(Oc2cc(N3CCc4cc([S+]([O-])CCO)ccc43)ncn2)CC1` (stereo in doubt; form 1): the “inhibition (INH)” value in data set [6] came out at 44%. The pEC50 in data set [2] was 7.24.
Regarding `CC(=O)N(C)c1ccc2c(c1)CCN2c1cc(OC2CCN(c3nc(C(C)C)no3)CC2)ncn1`, the inhibition at 5 min, 30 µM on hERG (KCNH2) [7] was 108%. Also, the microsomal CLint at 1 µM in data set [4] worked out at 173 µL/min/mg; in data set [8] it was 17 µL/min/mg. For the same molecule, at hERG (KCNH2) [1], the inhibition at 5 min, 10 µM was 66%. The pEC50 in data set [2] was 7.12. In addition, the pH-dependent lipophilicity (logD) in data set [3] came out at 3.7.
Take `CC(C)c1noc(N2CCC(Oc3cc(N4CCc5cc(N6CC(O)CCC6=O)ccc54)ncn3)CC2)n1` (racemic): the microsomal CLint at 1 µM stood at 1 µL/min/mg in data set [4] and 7 µL/min/mg in data set [8]. Also, on hERG (KCNH2) [1], the inhibition at 5 min, 10 µM was found to be 18%. The same molecule had a pEC50 in data set [2] of 7.05. This molecule registered a logD in data set [3] of 2.6.
Take `CC(C)SC(=O)N1CCC(Oc2cc(N3CCc4cc(S(C)(=O)=O)ccc43)ncn2)CC1`: the inhibition at 5 min, 10 µM at hERG (KCNH2) [1] came to 89%. Moreover, in data set [2], the negative logarithm of the EC50 (pEC50) is 8.49. In data set [3], this molecule had a logD of 3.6.
Take `CC(C)OC(=O)N1CCC(Oc2cc(N3CCc4cc(S(C)(=O)=O)ccc43)ncn2)CC1`: the inhibition at 5 min, 10 µM against hERG (KCNH2) [1] worked out at 84%.
Consider `CC(C)c1noc(N2CCC(Oc3cc(N4CCc5cc(N6CCC[C@@H](O)C6=O)ccc54)ncn3)CC2)n1`, for which the clearance in data set [5] was 6.25 mL/min/kg. Further, the inhibition at 5 min, 10 µM on hERG (KCNH2) [1] was found to be 23%. The pEC50 in data set [2] is 7.60. This molecule also registered a logD in data set [3] of 3.3.
For `CCc1cnc(N2CCC(C(C)COC(=O)N3CCc4cc(S(C)(=O)=O)cc(F)c43)CC2)nc1` (centres undefined), the microsomal CLint at 1 µM in data set [4] worked out at 329 µL/min/mg; in data set [8] it was 365 µL/min/mg. For the same molecule, the clearance in data set [5] was 47.7 mL/min/kg. Also, the inhibition at 5 min, 10 µM against hERG (KCNH2) [1] amounted to 75%.
Consider `CC(C)c1noc(N2CCC(Oc3cc(N4CCc5cc(N6CCCC6=O)ccc54)ncn3)CC2)n1`, for which the microsomal CLint at 1 µM in data set [8] was 138 µL/min/mg. The inhibition at 5 min, 10 µM against hERG (KCNH2) [1] is 20%. Further, in data set [2], the negative-log EC50 (pEC50) was 7.48. In data set [3], this molecule yielded a logD of 3.7.
Consider `CC(C)c1noc(N2CCC(Oc3cc(N4CCc5cc(N6CCC(O)CC6=O)ccc54)ncn3)CC2)n1` (racemic), for which the microsomal CLint at 1 µM is 4 µL/min/mg in data set [4] and 13 µL/min/mg in data set [8]. The inhibition at 5 min, 10 µM against hERG (KCNH2) [1] came to 18%. In data set [2], the pEC50 was 7.05. In data set [3], this molecule showed a logD of 2.8.
On the same counts, the results for `CC(C)c1noc(N2CCC(Oc3cc(N4CCc5cc(N6CCCS6(=O)=O)ccc54)ncn3)CC2)n1` are 18 µL/min/mg, 1 µL/min/mg, 19%, 8.01 and 3.2.
With `CC(C)c1noc(N2CCC(Oc3cc(N4CCc5cc(S(=O)(=O)CCO)ccc54)ncn3)CC2)n1`, the inhibition at 5 min, 10 µM against hERG (KCNH2) [1] was 102%. The pEC50 in data set [2] is 7.39. In data set [3], this molecule yielded a logD of 2.7.
Consider `CC(C)c1noc(N2CCC(Oc3cc(N4CCc5cc(N6CCOCC6=O)ccc54)ncn3)CC2)n1`, for which the values for the microsomal CLint at 1 µM in data set [4] and in data set [8] were 27 µL/min/mg and 46 µL/min/mg, respectively. Also, at hERG (KCNH2) [1], the inhibition at 5 min, 10 µM came out at 54%. Also, the pEC50 in data set [2] was 7.82. Besides, the pH-dependent lipophilicity (logD) in data set [3] is 3.1.
Consider `CC(C)c1noc(N2CCC(Oc3cc(N4CCc5cc(C6CCCCC6=O)ccc54)ncn3)CC2)n1` (racemic), for which the figures for the microsomal CLint at 1 µM in data set [4] and in data set [8] were 78 µL/min/mg and 141 µL/min/mg, respectively. Moreover, the inhibition at 5 min, 10 µM at hERG (KCNH2) [1] came to 13%. The negative logarithm of the EC50 (pEC50) in data set [2] is 7.32. In addition, the log distribution coefficient (logD) in data set [3] was 4.7.
On to `CC(C)SC(=O)N1CCC(Oc2cc(N3CCc4cc([S+]([O-])CCO)ccc43)ncn2)CC1` (stereo in doubt; form 2), for which the “inhibition (INH)” value in data set [6] was 101%. For the same molecule, in data set [2], the negative-log EC50 (pEC50) was 8.01. Further, in data set [3], the pH-dependent lipophilicity (logD) is 3.3.
As for `CC(C)c1noc(N2CCC(Oc3cc(N4CCc5cc(N6CCCCC6=O)ccc54)ncn3)CC2)n1`, the microsomal CLint at 1 µM in data set [8] was 13 µL/min/mg. For the same molecule, the inhibition at 5 min, 10 µM at hERG (KCNH2) [1] is 31%. For the same molecule, in data set [2], the pEC50 was 7.77. Besides, in data set [3], the pH-dependent lipophilicity (logD) came to 3.8.
On to `CC(C)c1noc(N2CCC(Oc3cc(N4CCc5cc(N6CCCC(O)C6=O)ccc54)ncn3)CC2)n1` (racemic), for which the microsomal CLint at 1 µM in data set [8] came out at 4 µL/min/mg. Besides, at hERG (KCNH2) [1], the inhibition at 5 min, 10 µM came to 20%. The same molecule showed a negative-log EC50 (pEC50) in data set [2] of 7.77. For the same molecule, in data set [3], the logD was found to be 3.3.
On to `CC(C)c1noc(N2CCC(Oc3cc(N4CCc5cc(N6CCNCC6=O)ccc54)ncn3)CC2)n1`, for which the microsomal CLint at 1 µM in data set [8] amounted to 98 µL/min/mg. The inhibition at 5 min, 10 µM against hERG (KCNH2) [1] came to 15%. The negative-log EC50 (pEC50) in data set [2] was 7.44. The molecule further came in with a logD in data set [3] of 2.7.
Consider `CC(C)SC(=O)N1CCC(Oc2cc(N3CCc4ccccc43)ncn2)CC1`, for which the inhibition at 5 min, 30 µM at hERG (KCNH2) [7] came to 16%. Also, the inhibition at 5 min, 10 µM at hERG (KCNH2) [1] came to 14%. This molecule gave a negative-log EC50 (pEC50) in data set [2] of under 5.00. Also, the logD in data set [3] stood at 5.3.
With `CC(C)SC(=O)N1CCC(Oc2cc(N3CCc4cc([S+]([O-])CCO)ccc43)ncn2)CC1` (racemic), the “inhibition (INH)” value in data set [6] was 95%. Besides, the negative-log EC50 (pEC50) in data set [2] was 7.85.
On to `CC(C)c1noc(N2CCC(Oc3cc(N4CCc5cc(N6CCCNS6(=O)=O)ccc54)ncn3)CC2)n1`, for which the figures for the microsomal CLint at 1 µM in data set [4] and in data set [8] were 79 µL/min/mg and 21 µL/min/mg, respectively. For the same molecule, at hERG (KCNH2) [1], the inhibition at 5 min, 10 µM was determined as 20%. The molecule further showed a negative logarithm of the EC50 (pEC50) in data set [2] of 7.62. In addition, in data set [3], the pH-dependent lipophilicity (logD) stood at 3.2.

For the origin of these results see ChEMBL document CHEMBL4715912, “Discovery of a novel series of indolinylpyrimidine-based GPR119 agonists: Elimination of ether-a-go-go-related gene liability using a hydrogen bond acceptor-focused approach” (Bioorg Med Chem, 2021).
